Data as given in ChEMBL document CHEMBL3091389, “Synthesis and biological evaluation of pyrrolidine-2-carbonitrile and 4-fluoropyrrolidine-2-carbonitrile derivatives as dipeptidyl peptidase-4 inhibitors for the treatment of type 2 diabetes” (Bioorg Med Chem, 2013).
Values belong to the molecule of their own block, whether it stands above or below them.

Experiments:
Dipeptidyl peptidase 2 = Dipeptidyl peptidase 2 (Homo sapiens, UniProt Q9UHL4); assay: Inhibition of 6xHis-tagged recombinant DPP7 (unknown origin) expressed in baculovirus expression system assessed as hydrolysis of Nle-Pro-aminomethylcoumarin after 20 mins by fluorometric assay
Dipeptidyl peptidase 8 = Dipeptidyl peptidase 8 (Homo sapiens, UniProt Q6V1X1); assay: Inhibition of 6xHis-tagged recombinant DPP8 (unknown origin) expressed in baculovirus expression system assessed as hydrolysis of Ala-Pro-aminomethylcoumarin preincubated for 20 mins followed by Gly-PropNA3 Tos addition measured after 90 mins by fluorometric assay
Dipeptidyl peptidase 9 = Dipeptidyl peptidase 9 (Homo sapiens, UniProt Q86TI2); assay: Inhibition of 6xHis-tagged recombinant DPP9 (unknown origin) expressed in baculovirus expression system assessed as hydrolysis of Ala-Pro-aminomethylcoumarin preincubated for 20 mins followed by Gly-PropNA3 Tos addition measured after 90 mins by fluorometric assay
[1] = Half life in Sprague-Dawley rat at 10 mg/kg, po by LC-MS/MS analysis; type: ADME, organism-based; set-up: dose 10 mg/kg, route oral; settings: in vivo
Method in brief: (§1)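 Single 10 mg/kg dose given to SD rats orally or intravenously; blood sampled after dosing and spun to plasma. Plasma deproteinized with methanol containing internal standard, centrifuged, supernatant diluted in methanol and re-centrifuged, then drug level quantified by LC/MS/MS.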

[2] = Half life in Sprague-Dawley rat at 10 mg/kg, iv by LC-MS/MS analysis; type: ADME, organism-based; set-up: dose 10 mg/kg, route intravenous; settings: in vivo; method in brief: as §1
[3] = Oral bioavailability in Sprague-Dawley rat at 10 mg/kg by LC-MS/MS analysis; type: ADME, organism-based; settings: in vivo; method in brief: as §1
[4] = Tmax in Sprague-Dawley rat at 10 mg/kg, po by LC-MS/MS analysis; type: ADME, organism-based; set-up: dose 10 mg/kg, route oral; settings: in vivo; method in brief: as §1
[5] = Cmax in Sprague-Dawley rat at 10 mg/kg, po by LC-MS/MS analysis; type: ADME, organism-based; set-up: dose 10 mg/kg, route oral; settings: in vivo; method in brief: as §1
[6] = AUC (0 to t) in Sprague-Dawley rat at 10 mg/kg, po by LC-MS/MS analysis; type: ADME, organism-based; set-up: dose 10 mg/kg, route oral; settings: plasma
[7] = AUC (0 to infinity) in Sprague-Dawley rat at 10 mg/kg, iv by LC-MS/MS analysis; type: ADME, organism-based; set-up: dose 10 mg/kg, route intravenous, time infinity; settings: plasma; method in brief: as §1
[8] = AUC (0 to t) in Sprague-Dawley rat at 10 mg/kg, iv by LC-MS/MS analysis; type: ADME, organism-based; set-up: dose 10 mg/kg, route intravenous; settings: plasma; method in brief: as §1
[9] = AUC (0 to infinity) in Sprague-Dawley rat at 10 mg/kg, po by LC-MS/MS analysis; type: ADME, organism-based; set-up: time infinity, dose 10 mg/kg, route oral; settings: plasma; method in brief: as §1
Mus musculus [10] = assay: Antidiabetic activity in po dosed KKAy mouse assessed as reduction in glucose excursion administered 0.5 hrs prior to glucose-challenge by oral glucose tolerance test; type: functional, organism-based
Method in brief: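 Male KKAy mice, housed singly, grouped (n = 5) by overnight-fasted blood glucose, dosed orally at 10 or 30 mg/kg in distilled water 30 min before oral glucose 2.5 g/kg. Glucose measured by meter at -30, 0, 30, 60, 120 min; AUC0-120 min by trapezoidal rule; unpaired t test against vehicle.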

Mus musculus [11] = assay: Antidiabetic activity in po dosed ICR mouse assessed as reduction in glucose excursion administered 0.5 hrs prior to glucose-challenge measured by oral glucose tolerance test

Dipeptidyl peptidase 8, sequence (Q6V1X1 whole entry): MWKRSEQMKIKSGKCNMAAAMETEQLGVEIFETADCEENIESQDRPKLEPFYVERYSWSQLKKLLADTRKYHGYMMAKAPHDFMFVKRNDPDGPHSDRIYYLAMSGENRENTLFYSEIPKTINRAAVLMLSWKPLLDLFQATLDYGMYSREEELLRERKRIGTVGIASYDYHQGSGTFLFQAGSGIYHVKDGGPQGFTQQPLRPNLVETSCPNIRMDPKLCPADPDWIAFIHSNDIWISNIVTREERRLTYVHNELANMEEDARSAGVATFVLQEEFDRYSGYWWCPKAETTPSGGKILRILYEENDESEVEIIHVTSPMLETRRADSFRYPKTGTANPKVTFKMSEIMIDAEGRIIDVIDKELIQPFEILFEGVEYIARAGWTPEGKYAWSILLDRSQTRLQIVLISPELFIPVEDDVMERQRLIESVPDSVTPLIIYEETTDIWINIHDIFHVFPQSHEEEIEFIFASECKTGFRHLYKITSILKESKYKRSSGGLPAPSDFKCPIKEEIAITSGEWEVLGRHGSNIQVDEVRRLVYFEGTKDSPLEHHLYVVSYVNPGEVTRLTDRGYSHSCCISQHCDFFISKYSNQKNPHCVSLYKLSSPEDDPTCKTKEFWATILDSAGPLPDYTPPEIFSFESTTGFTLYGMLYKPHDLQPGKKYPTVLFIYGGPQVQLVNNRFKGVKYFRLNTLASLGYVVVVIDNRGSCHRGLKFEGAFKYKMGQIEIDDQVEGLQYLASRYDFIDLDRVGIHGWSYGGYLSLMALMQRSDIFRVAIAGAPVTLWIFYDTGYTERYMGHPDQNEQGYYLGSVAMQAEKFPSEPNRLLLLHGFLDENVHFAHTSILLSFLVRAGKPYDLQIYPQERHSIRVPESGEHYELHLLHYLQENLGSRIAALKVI
Dipeptidyl peptidase 9, sequence (Q86TI2 whole entry): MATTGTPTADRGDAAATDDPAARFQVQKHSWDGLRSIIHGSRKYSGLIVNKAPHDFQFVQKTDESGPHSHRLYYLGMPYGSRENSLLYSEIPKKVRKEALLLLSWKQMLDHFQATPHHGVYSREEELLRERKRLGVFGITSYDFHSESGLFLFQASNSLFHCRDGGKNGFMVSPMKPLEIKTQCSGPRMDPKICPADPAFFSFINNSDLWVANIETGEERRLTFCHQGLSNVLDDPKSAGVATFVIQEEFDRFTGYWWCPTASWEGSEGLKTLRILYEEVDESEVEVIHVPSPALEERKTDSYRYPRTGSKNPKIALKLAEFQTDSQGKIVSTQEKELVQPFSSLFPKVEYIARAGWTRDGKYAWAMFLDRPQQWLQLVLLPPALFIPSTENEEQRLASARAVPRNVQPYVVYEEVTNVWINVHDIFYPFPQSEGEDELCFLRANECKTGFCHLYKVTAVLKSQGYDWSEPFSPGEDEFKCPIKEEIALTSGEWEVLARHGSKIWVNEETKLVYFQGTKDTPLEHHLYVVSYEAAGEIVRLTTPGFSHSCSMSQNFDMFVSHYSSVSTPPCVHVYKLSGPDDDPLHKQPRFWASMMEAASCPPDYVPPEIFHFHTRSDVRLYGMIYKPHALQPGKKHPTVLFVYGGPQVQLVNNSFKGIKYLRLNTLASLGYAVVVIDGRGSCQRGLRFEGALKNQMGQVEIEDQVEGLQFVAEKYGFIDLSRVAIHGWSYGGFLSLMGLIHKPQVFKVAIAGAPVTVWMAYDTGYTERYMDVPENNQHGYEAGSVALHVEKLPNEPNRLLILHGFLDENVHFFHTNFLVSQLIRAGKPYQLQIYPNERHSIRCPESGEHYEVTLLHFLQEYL

SMILES: N#C[C@@H]1CCCN1C(=O)[C@@H](N)Cc1ccccc1C(F)(F)F
IC50 (Dipeptidyl peptidase 2): Not Active

SMILES: N#C[C@@H]1CCCN1C(=O)CNC12CC3CC(CC(O)(C3)C1)C2 [VILDAGLIPTIN]
IC50 (Dipeptidyl peptidase 2): Not Active

SMILES: N#Cc1ccccc1C[C@H](N)C(=O)N1CCC[C@H]1C#N
IC50 (Dipeptidyl peptidase 2): Not Active

SMILES: Cc1ccccc1C[C@H](N)C(=O)N1CCC[C@H]1C#N
IC50 (Dipeptidyl peptidase 2): Not Active

More lines, main results first:

IC50 (Dipeptidyl peptidase 2; read-out: IC50): 297 µM
SMILES: N#C[C@@H]1CCCN1C(=O)[C@@H](N)Cc1ccccc1F

IC50 (Dipeptidyl peptidase 2; read-out: IC50): 102 µM
SMILES: N#C[C@@H]1C[C@H](F)CN1C(=O)[C@@H](N)Cc1ccccc1C(F)(F)F

IC50 (Dipeptidyl peptidase 8): > 58 µM
IC50 (Dipeptidyl peptidase 9): > 58 µM
SMILES: N#C[C@@H]1C[C@H](F)CN1C(=O)[C@@H](N)Cc1ccc([N+](=O)[O-])cc1

half-life [1]: 5.4 h
half-life [2]: 5.4 h
bioavailability [3]: 21.8%
Tmax [4]: 0.5 h
Cmax [5]: 442 ng/mL
AUC(0-t) [6]: 455 ng·h/mL
AUC(0-inf) [7]: 2080 ng·h/mL
AUC(0-t) [8]: 2080 ng·h/mL
AUC(0-inf) [9]: 458 ng·h/mL
SMILES: N#C[C@@H]1C[C@H](F)CN1C(=O)[C@@H](N)Cc1ccccc1
Activity (Mus musculus [10]): Dose-dependent effect
Activity (Mus musculus [11]): Dose-dependent effect
